Assay outcomes deposited in PubChem BioAssay by several laboratories.
Shown is part of a subset that was picked to be rich in hits.
T cruzi repl = blocks replication of Trypanosoma cruzi; T. cruzi beta-gal in NIH3T3, luminescence, 90 h; inhibition, % (concentration not given with the values); 1.4% of 300,000 active; AID 1885;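 active means mean inhibition across valid replicates above about 55%, limit read from the data; inconclusive means mean below that limit but half or more replicates reach it; inactive means mean below it, under half of replicates reach it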;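 further: signal also drops with host cell toxicity which is not excluded here; 0% = plate median of DMSO wells and 100% = zero luminescence signal; higher percent means less beta-gal luminescence so fewer parasites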
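Test system: β-gal T. cruzi (Tulahuen C4) inside NIH/3T3 cells / Quantity: 5,000 cells/well / Measured by: luminescence from GalScreen with 0.05% NP40, read after 60 min / Medium: DMEM plus 2% FBS / Measure: parasite load inhibition, % / Reagent: Tulahuen C4 trypomastigotes, 5000/well / Schedule: co-culture of at least 90 h after 3 h attachment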
Lmaj promast = Leishmania major promastigote growth inhibition | Leishmania major promastigotes, resazurin fluorescence viability | inhibition, % at 10 µM | 9% of 200,000 active; in the data active means inhibition above about 50%;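 further: promastigotes grown with compound for 44 hours at 28 °C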
Hsp70 activator = switches on Hsp70 transcription; activation, % at 10 µM; 0.04% of 200,000 active; HeLa Hsp70 promoter luciferase reporter, luminescence; scaled: vehicle 0, proteasome-inhibitor control 100%;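 active means activation above the mean across all tested compounds plus 3 SD, cutoff set per campaign, cut at about 5.5% in these data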;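 further: 100% = MG132 at 30 µM as the positive control and 0% = DMSO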
HSF1 inh = HSF1 inhibition. AID 2098. 0.77% of 300,000 active. activity change, negative = inhibition, % at 7.5 µM (by protocol). NIH3T3-HGL HSE-luciferase, MG132-induced, luminescence 8 h; hits give low values;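 active means more than half of replicate wells show activity change below -50%, luminescence cut by over half; inconclusive means some wells, but at most half, below -50%; inactive means no replicate well below -50%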;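 further: luciferase reports HSF-1 transcriptional activity via heat shock element; 0% = median of DMSO wells and -100% = zero luminescence signal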
HSF-1 act = increases HSF-1 driven luciferase reporter signal | NIH3T3-HGL HSF-1 luciferase reporter, MG132, 8 h; 100% = twice DMSO control signal | 1.7% of 300,000 active | AID 504408 | activation, % at 9 µM;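 active means mean replicate activation of at least 50% with a set share of replicates each reaching 50%; inconclusive means only one of those two conditions met; inactive means mean below 50% and too few replicates reaching it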;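 further: 0% = median of the neutral control wells and 100% = twice that signal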
The depositor's hits bear a star; ? = inconclusive; . = no result shown.

SMILES | T cruzi repl | Lmaj promast | Hsp70 activator | HSF1 inh | HSF-1 act
CCC(C)(C)n1nnnc1CN1CCC(n2c(C)nc3cc(C(F)(F)F)ccc32)CC1 | 24.0 | -7.2 | 0.3 | . | .
C=CCn1c(O)c(/C(C)=N/N2CCN(C)CC2)c(=O)[nH]c1=O | -21.0 | . | . | -2.3 | 19.3
CCOC(=O)C1(CCCc2ccccc2)CCN(C2CCCC2)CC1 | -20.1 | 70.9* | -0.3 | -0.5 | -1.4
O=C(c1cc(F)ccc1F)C1CCCN(Cc2cc(Cl)ccc2O)C1 (stereo unspecified) | -14.7 | . | . | 7.6 | 20.6
COc1ccc(C(=O)C2CCCN(Cc3ccsc3)C2)cc1OC (stereo unspecified) | 52.0 | 95.8* | -0.4 | -7.3 | -19.9
COc1cccc(CN2CCCCC2c2cccnc2)c1 (stereo unspecified) | 34.0 | 72.1* | -0.2 | -6.4 | -13.2
CCOC(=O)C1CCN(C(C)C(=O)c2c(C)[nH]c3cc(C)ccc23)CC1 (stereo unspecified) | 22.2 | 18.5 | 0.2 | 7.1 | 31.1
CC/C(=N\Nc1cccc2ccccc12)c1c(O)[nH]c(=O)[nH]c1=O | 10.7 | 7.1 | -0.1 | -2.0 | 11.4
Cc1ccsc1C(=O)C1CCCN(Cc2cnn(C(C)C)c2)C1 (stereo unspecified) | 65.9* | -0.8 | 0.0 | 1.1 | 11.6
CCCCn1c(C)c(C(=O)OCC)c2c(CN3CCOCC3)c(O)ccc21 | 8.6 | 9.9 | -0.3 | 56.2 | 72.3*
O=C(c1cc(F)ccc1F)C1CCCN(Cc2ccc3nonc3c2)C1 (stereo unspecified) | 0.2 | 86.5* | -0.2 | 9.5 | 13.8
CC(C)(C)P(=O)(c1ccncc1)N1CCCC1 (stereo unspecified) | -1.1 | -7.5 | -0.6 | -7.7 | -0.5
Cc1cccc(N2CCc3c2nc2ccccc2c3N)c1 | 39.2 | 93.8* | -0.1 | -4.7 | 1.5
O=Cc1cn(Cc2ccccc2[N+](=O)[O-])c2ccccc12 | -24.3 | 50.4* | -0.3 | -3.1 | 2.0
CCOC(=O)c1ccc(-[n+]2c(-c3ccccc3)cc(-c3ccccc3)cc2-c2ccccc2)cc1 | 65.3* | . | . | 16.2 | 28.0
CCN1C[C@@]2(COC)C3[C@@H](OC)[C@H]4[C@@H]1[C@@]3(C1C[C@H]3[C@H](OC(=O)c5ccccc5)C1[C@]4(OC(C)=O)C[C@H]3OC)[C@@H](OC)C[C@H]2O (stereo partly specified) | -3.4 | . | . | 2.1 | 15.9
Cc1ccsc1C(=O)C1CCCN(Cc2ccccc2O)C1 (stereo unspecified) | 9.2 | 21.7 | -0.1 | 20.0 | 58.0*
CCOc1ccc(-c2c(C)n(-c3ccc(OCC)cc3)c3[n+]2CCCCC3)cc1 | 46.4 | . | . | -9.2 | 0.1
CCOC(=O)C1(CCOc2ccccc2)CCN(Cc2ccc(C)s2)CC1 | 50.3 | 81.1* | -0.3 | 9.5 | 6.1
O=C(Cc1ccccc1)N1CCN(Cc2cccc(Cl)c2)CC1 | -6.2 | . | . | 1.1 | 18.5
Cc1cccc(CN2CCN(Cc3ccc(Cl)cc3)CC2)c1 | 34.0 | 88.6* | 0.1 | -10.0 | 0.9
Cc1cc(Cl)ccc1C(=O)C1CCCN(C2CCSCC2)C1 (stereo unspecified) | 41.7 | 85.1* | -0.1 | 2.8 | -4.5
Cc1ccc(CN2C3CCCC2CC(NC(=S)NCc2ccccc2)C3)cc1 (stereo unspecified) | 49.7 | 91.8* | 0.0 | 0.3 | 10.8
CN(C)c1ccc(-[n+]2c(-c3ccccc3)cc(-c3ccccc3)cc2-c2ccccc2)cc1 | 60.7* | 100.4* | -0.3 | -16.7 | -15.9
CC(=O)OC1N=C(c2ccccc2)c2cc(C)ccc2NC1=O (stereo unspecified) | . | 74.7* | -0.3 | . | .
SMILES | T cruzi repl | Lmaj promast | Hsp70 activator | HSF1 inh | HSF-1 act
CNC(=S)NC1CC2CCCC(C1)N2CC(C)C (stereo unspecified) | 2.4 | 1.3 | -0.2 | 3.5 | -0.2
O=C(COc1ccc2ccc(=O)oc2c1)N1C[C@H]2C[C@@H](C1)c1cccc(=O)n1C2 | -1.3 | . | . | -2.8 | 7.6
CCN(CC)S(=O)(=O)c1cccc(N=Nc2c(O)n(CC)c(=S)n(CC)c2=O)c1 | -11.5 | . | . | 6.2 | 10.6
O=c1[nH]c(=O)n(CCC2=CCCCC2)c(O)c1C=NC1CCN(Cc2ccccc2)CC1 | . | 83.0* | -0.6 | . | .
O=C1NC(=O)C(C(CC(=O)c2ccccc2)c2ccccc2)C(=O)N1 (stereo unspecified) | -6.4 | -4.2 | -0.1 | 4.3 | 16.9
CCOC(=O)C1(c2ccccc2)CCN(Cc2cccc(C(=O)O)c2)CC1 | -10.7 | -3.9 | -0.3 | -1.8 | -6.8
CCC(C)NC(=O)c1c(N)n(CCCOC)c2nc3ccccc3nc12 (stereo unspecified) | -6.7 | 13.7 | 0.1 | 2.8 | 12.0
CC(Cc1ccccc1)NC(=O)CCCCC(=O)NC(C)Cc1ccccc1 (stereo unspecified) | -3.6 | . | . | -9.9 | -20.4
CN1CCC(O)(c2ccc(Cl)cc2)C(C(=O)c2ccc(Cl)cc2)C1 (stereo unspecified) | 48.7 | 85.7* | -0.3 | 1.8 | 15.2
COc1ccc(CN2CCCC(C(=O)c3ccccc3SC)C2)cc1O (stereo unspecified) | 16.8 | 62.7* | -0.1 | -13.5 | -15.8
O=C(NC1CN2CCC1CC2)c1ccc(-c2ccc([N+](=O)[O-])cc2)o1 (stereo unspecified) | 24.2 | 6.8 | -0.2 | 19.7 | -6.1
COc1ccc(C2(C#N)CCN(C)CC2)cc1 | -3.2 | 6.1 | -0.4 | 4.7 | -0.6
CCCCn1c(O)c(C(=O)/C=C/c2c[nH]c3ccccc23)c(=O)[nH]c1=O | -13.7 | . | . | 3.4 | 6.1
O=C(Cc1ccccc1)N1CCN(Cc2ccc([N+](=O)[O-])cc2)CC1 | 16.5 | 15.9 | -0.5 | -3.3 | 6.0
Oc1ccc(Cl)cc1CN1CCN(Cc2ccccc2)CC1 | 8.3 | 62.7* | -0.3 | -6.1 | 0.6
CCOC(=O)C1(CCc2ccccc2)CCN(C2CCSCC2)CC1 | 17.9 | 88.3* | -0.4 | -3.5 | 5.9
COc1ccc(CN2CCN(Cc3ccccc3OC)CC2)cc1 | 12.1 | . | . | -0.8 | 2.6
CCCCn1c(C)c(C(=O)OCC)c2c(CN3CCCC3)c(O)ccc21 | 32.9 | . | . | 0.7 | 6.8
CC(=NCCCN1CCOCC1)c1c(O)n(Cc2ccccc2)c(=O)[nH]c1=O | -1.1 | 89.6* | 1.1 | 10.7 | 29.7
O=[N+]([O-])c1cccc(CN2CCN(Cc3ccc(Br)cc3)CC2)c1 | 53.2 | 86.7* | -0.2 | 2.7 | 2.8
Cc1cccc(CN2CCCC(C(=O)c3ccc(C(F)(F)F)cc3)C2)n1 (stereo unspecified) | 35.0 | 79.4* | -0.1 | 1.4 | 3.8
CCC(=NCCCN1CCOCC1)c1c(O)n(Cc2ccccc2)c(=O)[nH]c1=O | 2.4 | 2.0 | 0.0 | 12.0 | 15.5
CC(Cc1ccccc1Sc1ccccc1O)N(C)C (stereo unspecified) | -2.7 | 99.8* | 0.0 | 19.1 | 14.6
CCOC(=O)C1(c2ccccc2)CCN(CC(=O)Nc2cccc3ccccc23)CC1 | 45.6 | 14.3 | -0.3 | -0.5 | -0.5
CCCCCCn1c(O)c(C=NC2CCN(Cc3ccccc3)CC2)c(=O)[nH]c1=O | 49.0 | 54.1* | -0.2 | 0.0 | 8.9
COc1cccc(C(=O)C2CCCN(Cc3ccc4nonc4c3)C2)c1 (stereo unspecified) | 34.2 | 88.7* | -0.3 | 5.5 | 39.1
Cc1ccsc1C(=O)C1CCCN(Cc2cccn2-c2ccccn2)C1 (stereo unspecified) | 8.2 | 60.8* | -0.1 | -8.3 | -20.5
Cc1ccc(C(=O)c2cc(Br)ccc2N)cc1 | 5.3 | 17.1 | 2.3 | 24.8 | 12.0
